Assay results collected from several papers.
Lines come from different studies, so protocols differ.
Target: Activin receptor type-2A (ACVR2A, Homo sapiens, UniProt P27037)

Compound	read-out	method	concentration	remaining binding [%]
O=C1CCc2cc(Nc3cc(OC4CCOCC4)c([N+](=O)[O-])cc3Cl)ccc2N1	cell-free assay	competition with immobilised ligand	1 µM	81
F[C@@H]1CCN(c2nccc(-c3cnn4ncccc34)n2)C1	binding		1 µM	100
COc1cnc(Nc2cccc(S(N)(=O)=O)c2)nc1N1CCN(c2ccccc2)CC1	binding	competition with immobilised ligand	1 µM	97
N[C@@H]1CCN(c2nccc(-c3cnn4ncccc34)n2)C1	binding		1 µM	100
CCOC(=O)c1cc2cc(-c3cc(C(=O)NCc4ccc(C(=O)O)cc4)nn3C)ccc2[nH]1	cell-free assay	competition with immobilised ligand	0.1 µM	59
CN(c1nccc(-c2cnn3ncccc23)n1)C1CC1	binding		1 µM	100
O=C(c1ccc(Nc2ncc(Cl)c(-c3cc4ccccc4s3)n2)cc1)N1CCC(N2CCCC2)CC1	binding	competition with immobilised ligand	1 µM	64
COc1ccc2c(O[C@@H]3C[C@H]4C(=O)N[C@]5(C(=O)O)CC5/C=C\CCCCC[C@H](NC(=O)OC5CCCC5)C(=O)N4C3)cc(-c3csc(NC(=O)C(C)C)n3)nc2c1C (stereo partly shown)	cell-free assay	competition with immobilised ligand	1 µM	72
Cc1cnn2ncc(-c3ccnc(N(C)C)n3)c2c1	binding		1 µM	74
c1cncc(-c2cccc(Nc3nccc(NC4CCCCC4)n3)c2)c1	binding	competition with immobilised ligand	10 µM	70
O=C(NCC1CCOCC1)c1n[nH]cc1NC(=O)c1c(F)cccc1F	binding	competition with immobilised ligand	1 µM	85
CC1=C(C#N)C(c2ccc3c(c2)c(NC(=O)c2ccccc2C)nn3C)C(C#N)=C(C)N1	cell-free assay	competition with immobilised ligand	1 µM	97
FC(F)(F)Oc1cccc(-c2cnc3ccc(-c4ccncc4)nn23)c1	cell-free assay	competition with immobilised ligand	5 µM	77
CN(C)c1ncc(F)c(-c2cnn3ncccc23)n1	binding		1 µM	95
CN(C)CC#Cc1ccc(OCCCc2sc(N3CCc4cccc(C(=O)Nc5nc6ccccc6s5)c4C3)nc2C(=O)O)c(F)c1	cell-free assay	competition with immobilised ligand	1 µM	94
COc1ncc2cc3ccccc3nc2c1C#N	cell-free assay	competition with immobilised ligand	5 µM	85
O=C(NCc1ncc(C(F)(F)F)cc1Cl)c1ccc2c(c1)C1(CCS(=O)(=O)CC1)[C@@H](C1CC1)N2S(=O)(=O)c1ccc(F)cc1	cell-free assay	competition with immobilised ligand	1 µM	100
O=C(c1ccc(Nc2nccc(-c3cc4ccccc4s3)n2)cc1)N1CCC(N2CCCC2)CC1	binding	competition with immobilised ligand	1 µM	90
C[C@H]1CCN(c2nccc(-c3cnn4ncccc34)n2)C1	binding		1 µM	96
C=CC(=O)N1CCC(C(=O)NCC(=O)N2CCN(c3nc(-c4cnc(N)nc4C(F)F)nc(N4CCOCC4)n3)CC2)CC1	binding	competition with immobilised ligand	1 µM	86
CC(=O)Nc1c(C(C)=O)c(=O)n(C)c2nc(-c3ccc(Cl)cc3Cl)c(-c3ccc(Cl)cc3)cc12	cell-free assay	competition with immobilised ligand	1 µM	100
O=C(c1ccc(Nc2ncc(Cl)c(-c3ccc(Cl)s3)n2)cc1)N1CCC(N2CCCC2)CC1	binding	competition with immobilised ligand	1 µM	71
